Screens deposited in PubChem by several laboratories.
Compounds with a hit are over-represented: about 0.7% of the library has one in this group of screens.
GSK3A inh: inhibitors of human GSK-3 alpha kinase | P49840 | ADP-Glo luminescence, 60 min | inhibition, % at 10 µM | 320,000 compounds, 0.1% hits;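 active means more than half of replicates show inhibition above 20%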;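 further: GST-tagged GSK-3 alpha with peptide substrate and 25 µM ATP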
STK33 kinase inh: blocks human STK33 kinase activity; 320,000 compounds, 0.073% hits; Q9BYT3; inhibition, % at 10 µM; purified STK33, MBP phosphorylation, ADP-Glo luminescence; AID 2661;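 active means inhibition at or above 25%, using the most active replicate where run in duplicate; inactive means inhibition below 25%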
Rce1 inh: inhibitors of yeast Ras-converting enzyme; Q03530; yeast membranes, quenched prenylated peptide cleavage fluorescence; calls only; 290,000 compounds, 0.27% hits;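 active means fall in fluorescence gain of 50% or more versus controls, with final raw signal at or below 3038400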
Target sequence (Q03530 whole entry, looked up): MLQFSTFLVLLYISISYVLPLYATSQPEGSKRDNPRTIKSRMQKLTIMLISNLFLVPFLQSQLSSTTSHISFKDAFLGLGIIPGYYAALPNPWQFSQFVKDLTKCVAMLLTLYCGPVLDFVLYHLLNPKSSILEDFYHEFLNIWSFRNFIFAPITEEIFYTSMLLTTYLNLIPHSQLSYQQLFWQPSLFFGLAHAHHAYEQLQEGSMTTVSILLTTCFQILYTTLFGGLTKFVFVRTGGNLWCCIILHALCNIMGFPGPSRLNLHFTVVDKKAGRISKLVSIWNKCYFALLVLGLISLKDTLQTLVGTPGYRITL
GSK3beta inhib: human GSK3beta kinase inhibition. activity score (negative = inhibition), % at 10 µM. P49841. 300,000 compounds, 0.038% hits. GST-GSK3beta kinase, ADP-Glo luminescence, 60 min; active compounds read low. AID 2097;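 active means more than half of replicate wells score below -50%, meaning over 50% inhibition versus plate controls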
Target sequence (P49841 whole entry, looked up): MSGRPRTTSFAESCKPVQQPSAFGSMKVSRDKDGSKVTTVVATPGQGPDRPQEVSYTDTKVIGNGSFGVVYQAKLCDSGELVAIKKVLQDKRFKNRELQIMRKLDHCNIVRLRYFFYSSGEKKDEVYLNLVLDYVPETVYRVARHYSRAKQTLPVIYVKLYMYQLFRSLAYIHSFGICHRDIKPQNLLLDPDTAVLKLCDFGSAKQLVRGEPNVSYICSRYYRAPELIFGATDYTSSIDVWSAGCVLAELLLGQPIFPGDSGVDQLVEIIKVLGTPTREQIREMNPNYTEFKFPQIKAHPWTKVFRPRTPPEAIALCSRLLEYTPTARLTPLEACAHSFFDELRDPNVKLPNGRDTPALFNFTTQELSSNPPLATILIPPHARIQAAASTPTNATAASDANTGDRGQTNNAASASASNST
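Assay system: GST-tagged human GSK3beta kinase, cell-free; Input: 1.6 ng GSK3beta; Medium: Tris/MgCl2 kinase buffer; Timing: 60 min enzyme reaction, room temperature; Signal: ADP-Glo luminescence quantifying ADP generated by kinase; Evaluation: score relative to plate controls; Benchmarks: DMSO neutral wells and GW8510 at 20 µM as positive.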
HSV replic up: HSV replication enhancement. HSV replication augmentation in cells, fold increase. 220,000 compounds, 0.005% hits. AID 1956. maximum fold increase; in the data active means maximum fold increase above about 1.5; tested in PC3 cells
Lipid droplet: modulators of hepatic lipid droplet formation. AML12 mouse hepatocytes, oleate lipid droplets, BODIPY imaging. inhibition, % at 6.5 µM. 240,000 compounds, 0.4% hits. AID 1656;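 active means lipid droplet intensity inhibited by at least 50%, with more than 500 cells counted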
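Assay system: AML12 mouse liver cells | Compound dosing: One dose, 6.5 µM compound | Read-out basis: Droplet intensity reduction, % inhibition | Measured by: Fluorescence imaging, 20x objective, two fields per well | Schedule: Overnight treatment with compound plus oleate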
Hep lipid conf: hepatic lipid droplet formation inhibition, confirmed | 870 compounds, 65% hits | AML12 mouse hepatocytes, BODIPY lipid droplet imaging; droplets induced with 100 µM oleic acid | shares compounds with Lipid droplet | inhibition, % at 5.2 µM | AID 463183;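 active means inhibition of lipid droplet metric at least 50%, with more than 300 cells in each of four replicates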
AML12 tox img: toxic to AML12 mouse hepatocytes in counter-screen. shares compounds with Lipid droplet. DAPI nuclear morphology cytotoxicity imaging; active compounds read high; cells fed 100 µM oleate overnight. z-score at 5 µM. 870 compounds, 3% hits. AID 463200; in the data active means z-score above about 6.3;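 further: compound exposure lasted overnight at 37 °C before fixation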
AML12 tox conf: confirmation of cytotoxicity in AML12 mouse hepatocytes; shares compounds with Lipid droplet; AML12 mouse hepatocyte viability, ATP luminescence; cells loaded with 100 µM oleic acid; cytotoxicity, % at 50 µM; 530 tested, under 10 active;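 active means cytotoxicity above 50% in each of four replicates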;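 further: compound exposure lasted overnight at 37 °C before the ATP read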
Large screens that a line does not name were inactive (follow-up assays come after a bar, where shown).

CSc1nccc(Oc2ccc(C#N)cc2)n1	none (no result: GSK3A inh)
COCc1ccc(C(=O)NC2CCCc3c2cnn3-c2ccc(C)c(C)c2)o1 (stereo unspecified)	Lipid droplet 61.3 (no result: HSV replic up) | Hep lipid conf 99.8 | AML12 tox img inactive | AML12 tox conf inactive
COc1ccccc1Nc1ccc(NC(=O)c2cccc([N+](=O)[O-])c2C)cc1	Lipid droplet 97.1 (no result: HSV replic up) | Hep lipid conf 99.1 | AML12 tox img inactive | AML12 tox conf inactive
Cc1ccc(NC(=O)CSc2nc3ccccc3nc2N2CCCC2)cc1	Lipid droplet 70 (no result: HSV replic up) | Hep lipid conf 104 | AML12 tox img inactive | AML12 tox conf inactive
CCOC(=O)c1cc(CC)sc1NC(=O)C1CC(=O)NN1Cc1ccccc1 (stereo unspecified)	Lipid droplet 82 | Hep lipid conf 110 | AML12 tox img inactive | AML12 tox conf inactive
Cc1cc(=O)[nH]c2sc(C(=O)N3c4ccccc4CC3C)c(N)c12 (stereo unspecified)	none (no result: Rce1 inh, GSK3beta inhib, HSV replic up, Lipid droplet)
COc1ccc(-n2c(=O)c3ccccc3n(CC(=O)Nc3cc(C)on3)c2=O)cc1OC	Lipid droplet 52.1 | Hep lipid conf inactive | AML12 tox img inactive
COc1ccccc1NS(=O)(=O)c1cc(NC(=O)c2cc3ccccc3oc2=O)ccc1C	Lipid droplet 58.4 | Hep lipid conf inactive | AML12 tox img inactive
CCOc1ccc(CCNC(=O)CCS(=O)(=O)c2ccc(Br)cc2)cc1OCC	Lipid droplet 54 (no result: HSV replic up) | Hep lipid conf 92 | AML12 tox img inactive | AML12 tox conf inactive
COC(=O)c1c(NC(=O)C2CC(=O)NN2Cc2ccccc2)sc(C)c1C (stereo unspecified)	none (no result: Lipid droplet)
CCOc1cc(CNC(=O)CCCn2c(=O)c3cccn3c3cccnc32)cc(OCC)c1OCC	Lipid droplet 92 (no result: HSV replic up) | Hep lipid conf 107 | AML12 tox img inactive | AML12 tox conf inactive
CCOC(=O)CC1C(=O)NCCN1C(=O)c1cc2c(=O)n3ccccc3nc2s1 (stereo unspecified)	Rce1 inh inconclusive (no result: HSV replic up, Lipid droplet)
Cc1cc(NC(=O)c2cccs2)n(-c2nc3ccccc3[nH]2)n1	none
O=C(O)Cc1coc2ccc3ccccc3c12	none
CC(=O)Oc1ccc2occ(C(=O)c3ccccc3)c2c1	none (no result: HSV replic up, Lipid droplet)
Cc1cc(OCC(=O)OCC(=O)Nc2cc(C(F)(F)F)ccc2N2CCOCC2)ccc1Cl	none
O=C(NCc1ccccc1F)C1CCCN(S(=O)(=O)N2CCOCC2)C1 (stereo unspecified)	none (no result: HSV replic up)
COc1cc(C(=O)Nc2ccc(S(=O)(=O)N3CCOCC3)cc2)c([N+](=O)[O-])cc1OC	none (no result: Rce1 inh)
Cc1ccc(NC(=O)N2CCC(C(=O)c3ccc(F)cc3)CC2)cc1	Lipid droplet 82.6 (no result: HSV replic up) | Hep lipid conf 95.5 | AML12 tox img inactive | AML12 tox conf inactive
Cc1ccccc1NC(=O)NC1(C(=O)N2CCC(C(N)=O)CC2)CCCCC1	none (no result: HSV replic up)
CC(=O)Nc1cccc(Oc2ncnc3scc(-c4ccccc4)c23)c1	none
COC(=O)c1ccccc1NC(=O)c1cccc(NC(=O)c2ccc(Br)o2)c1C	Lipid droplet 62 | Hep lipid conf 96 | AML12 tox img inactive | AML12 tox conf inactive
CC1CCCCN1C(=O)COC(=O)/C=C/c1ccc2ccccc2n1 (stereo unspecified)	none
CC(C)c1ccc(NC(=O)CSc2nc3ccccc3nc2N2CCCC2)cc1	Lipid droplet 70 (no result: HSV replic up) | Hep lipid conf 105 | AML12 tox img inactive | AML12 tox conf inactive
O=[N+]([O-])c1cc(Cl)ccc1N1CCN(c2cccc(C(F)(F)F)c2)CC1	Lipid droplet 64 | Hep lipid conf 94 | AML12 tox img inactive | AML12 tox conf inactive
CCc1nc2ccccc2c(C(=O)OCC(=O)NCc2ccc3c(c2)OCO3)c1C	Lipid droplet 79 | Hep lipid conf 92 | AML12 tox img inactive | AML12 tox conf inactive
O=C(CSc1nncs1)Nc1nccs1	none (no result: HSV replic up, Lipid droplet)
O=C(Nc1ccccc1Cl)NC1(C(=O)N2CCCCC2)CCCCC1	none
Cc1cc(C)c(C(=O)NC2CCCc3c2cnn3-c2cccc(C)c2C)o1 (stereo unspecified)	Lipid droplet 81.2 (no result: HSV replic up) | Hep lipid conf 105.4 | AML12 tox img inactive | AML12 tox conf inactive
COc1ccc(NC(=O)COC(=O)/C=C/C(=O)OCC(=O)Nc2ccc(OC)c(Cl)c2)cc1Cl	Lipid droplet 63.3 | Hep lipid conf inactive | AML12 tox img inactive
COc1cc(NC(=O)c2cccs2)c(OC)cc1NC(=O)CCC(=O)Nc1ccc2ncccc2c1	Lipid droplet 68 (no result: GSK3A inh, STK33 kinase inh) | Hep lipid conf 95 | AML12 tox img inactive | AML12 tox conf inactive
CC1CC(C)CN(S(=O)(=O)c2ccc3c(c2)CC(=O)N3)C1 (stereo unspecified)	none (no result: Rce1 inh, GSK3beta inhib, HSV replic up, Lipid droplet)
CC(=O)Oc1ccc(N(C(C)=O)S(=O)(=O)c2ccc(C)c([N+](=O)[O-])c2)cc1	none
O=[N+]([O-])c1ccc(-[n+]2nc(-c3ccccc3)nn2-c2ccccc2)cc1	Lipid droplet 86.6 (no result: HSV replic up) | Hep lipid conf 114.7 | AML12 tox img inactive | AML12 tox conf inactive
NC(=O)CC(NC(=O)Cc1cccc2ccccc12)c1ccc(N2CCN(c3ccccn3)CC2)c([N+](=O)[O-])c1 (stereo unspecified)	none (no result: HSV replic up)
COCc1ccc(CN2CCC(n3nccc3NC(=O)CCOc3ccccc3)CC2)o1	none (no result: HSV replic up)
CCOC(=O)c1ccc(NC(=O)CSc2nc3c(c(=O)n2C)SC(C)C3)cc1 (stereo unspecified)	none (no result: Lipid droplet)
COc1ccc(-n2cc(-c3ccccc3)[nH]c2=S)cc1	none
COC(=O)c1cn(NC(=O)c2ccc([N+](=O)[O-])cc2Cl)c(=O)c2ccccc12	Lipid droplet 50 | Hep lipid conf inactive | AML12 tox img inactive
CCOc1ccc(CCNC(=O)CCC(=O)N2CCOc3ccccc32)cc1OCC	Lipid droplet 83 (no result: HSV replic up) | Hep lipid conf 111 | AML12 tox img inactive | AML12 tox conf inactive
FC(F)(F)COc1nc(N2CCOCC2)nc(N(c2ccccc2)c2ccccc2)n1	Lipid droplet 51 (no result: GSK3A inh, STK33 kinase inh) | Hep lipid conf 73 | AML12 tox img inactive | AML12 tox conf inactive
O=C(Nc1ccccc1C(=O)O)c1ccc(Br)o1	none (no result: Lipid droplet)
COc1cccc(N=CC=C2OC(C)(C)C(C)(C)O2)c1	Lipid droplet 66 | Hep lipid conf inactive | AML12 tox img inactive
Cc1noc(/C=C/N(C)C)c1S(=O)(=O)N1CCCC(C(=O)NCc2cccs2)C1 (stereo unspecified)	none (no result: Lipid droplet)
CCc1ccccc1NC(=O)C1(S(=O)(=O)c2ccc(C)cc2)CC1	none (no result: HSV replic up, Lipid droplet)
